Shown are actives, neighbours in structure and some others; about 3.9% of the full set was active somewhere.
OX1R antag-1: blocks the human orexin 1 receptor | O43613 | OX1R-expressing cells, FRET antagonist read-out | inhibition, % at 6.6 µM | actives 1.8% (n = 330,000); in the data active = inhibition mostly above about 38%, no sharp cut-off; inactive = mostly below about 40%
Target sequence (O43613 whole entry, looked up): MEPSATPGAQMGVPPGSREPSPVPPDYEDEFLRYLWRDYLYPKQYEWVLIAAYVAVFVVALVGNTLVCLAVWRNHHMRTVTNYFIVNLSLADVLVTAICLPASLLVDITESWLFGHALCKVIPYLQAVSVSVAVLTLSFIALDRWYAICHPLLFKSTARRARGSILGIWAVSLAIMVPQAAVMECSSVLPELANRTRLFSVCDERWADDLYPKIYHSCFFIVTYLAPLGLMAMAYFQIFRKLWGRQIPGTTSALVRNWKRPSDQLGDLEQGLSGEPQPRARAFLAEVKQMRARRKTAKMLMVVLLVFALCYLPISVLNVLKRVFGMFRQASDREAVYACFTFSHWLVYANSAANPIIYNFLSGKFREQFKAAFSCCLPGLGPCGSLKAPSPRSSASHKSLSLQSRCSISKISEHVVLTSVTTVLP
CHO parental Ca: counter-screen for OX1R antagonists: effect in parental CHO cells; parental CHO-K1, ATP-induced calcium, Fluo-8 fluorescence; inhibition, % at 5.6 µM; actives 0.63% (n = 330,000);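 active = inhibition above that plate's mean sample inhibition plus 3 SD, cut at about 26% in these data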
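Test system: parental CHO cells; detection: calcium-sensitive Fluo-8 fluorescence; evaluation: percent inhibition of calcium signal; also added: ATP as calcium-mobilizing challenge; repeats: one well per compound; control set: ATP-challenged DMSO wells low, unchallenged DMSO wells high; compound: single nominal dose of 5.6 µM per compound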
OX1R antag-2: antagonists of human orexin 1 receptor | actives 0.43% (n = 330,000) | AID 434989 | inhibition, % at 5 µM | CHO/OX1R cells, Fluo-8 calcium fluorescence, orexin A | O43613;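 active = inhibition above its plate's threshold, mean inhibition of all tested compounds on the plate plus 3 SD, cut at about 37% in these data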
TAAR1 agonist: agonists of human TAAR1; Q96RJ0; CHO RD-HGA16 TAAR1, Fluo-8 calcium fluorescence; vehicle wells 0%, saturating PEA agonist 100%; activation, % at 3 µM; actives 0.99% (n = 360,000);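 active = activation above the mean activation of all test compounds in the run plus 3 SD, cut at about 38% in these data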
Target sequence (Q96RJ0 whole entry, looked up): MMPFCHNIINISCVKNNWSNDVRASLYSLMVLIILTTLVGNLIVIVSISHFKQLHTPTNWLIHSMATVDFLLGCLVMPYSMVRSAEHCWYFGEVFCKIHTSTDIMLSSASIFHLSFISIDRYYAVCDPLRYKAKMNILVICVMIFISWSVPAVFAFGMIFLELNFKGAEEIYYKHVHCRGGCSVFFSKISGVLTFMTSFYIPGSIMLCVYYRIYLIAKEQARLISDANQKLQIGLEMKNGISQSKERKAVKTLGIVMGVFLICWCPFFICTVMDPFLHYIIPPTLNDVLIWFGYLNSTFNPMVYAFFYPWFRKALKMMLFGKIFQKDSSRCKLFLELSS
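System: CHO-derived RD-HGA16 cells with stable Gα16 and human TAAR1. Times: 17-24 h plating, Fluo-8 75 min 37 °C, 30 min RT. Measured by: calcium-sensitive Fluo-8 signal, excitation 470-495, emission 515-575 nm. Read-out basis: % activation relative to PEA EC100 response. Control set: DMSO and PEA EC100. Repeats: no replicates (n 1).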
TAAR1 antagonist: human TAAR1 antagonism. Q96RJ0. CHO RD-HGA16 TAAR1, Fluo-8 calcium fluorescence, antagonist. inhibition, % at 3 µM. actives 1.5% (n = 360,000);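 active = inhibition above a per-plate cutoff, the mean inhibition of test compounds on that plate plus 3 SD, cut at about 49% in these data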
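System: RD-HGA16 CHO cells with stable hTAAR1 and Gα16 | Probe or stimulus: EC80 β-phenethylamine stimulus | Dosing: 3 µM, single point | Times: Dye loading 75 min at 37 °C, then 30 min room temperature | Measured by: Fluo-8 calcium-sensitive fluorescence | Read-out basis: % inhibition of agonist calcium response | Replicates: n of 1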
Large screens that a line does not name were inactive.

c1ccc(CNc2c(-c3cccc(SC4CCCCC4)c3)nc3ccccn23)cc1	CHO parental Ca 81.8, OX1R antag-2 73.4, TAAR1 antagonist 54.6
CCOC(=O)C1=C(COC(=O)c2ccc([N+](=O)[O-])o2)NC(=O)NC1C (centres undefined)	OX1R antag-1 30
Cc1cccc(CS(=O)(=O)c2ncc(Cl)c(C(=O)Nc3c(C)cccc3C)n2)c1	OX1R antag-1 89, OX1R antag-2 77
O=C(N/N=C/c1cn(-c2ccccc2)nc1-c1cccs1)c1ccncc1	TAAR1 antagonist 50
O=C(N[C@H](C(=O)N1CCC[C@H]1C(=O)NCc1ccccc1)c1ccccc1)C1CCCC1	none (no result: OX1R antag-1, CHO parental Ca, OX1R antag-2)
Cc1ccc(S(=O)(=O)N2[C@H](CC(=O)Oc3ccccc3)OC[C@@H]2C(C)C)cc1	none (no result: OX1R antag-1, CHO parental Ca, OX1R antag-2)
COc1c(C)cc(C(=O)C2CCCN(C(=O)c3ccc4[nH]ccc4c3)C2)cc1C (centres undefined)	OX1R antag-1 75
OCCNc1ncnc2c1nnn2Cc1ccccc1	none (no result: OX1R antag-1, CHO parental Ca, OX1R antag-2)
COC(=O)C(CCCCN1C(=O)C2C3C=CC(C3)C2C1=O)N1C(=O)C2C3C=CC(C3)C2C1=O (centres undefined)	none
O=C1NC(=O)C(=C2CCOC2=O)N1	none (no result: OX1R antag-1, CHO parental Ca, OX1R antag-2)
CC(C)CNC(=S)NC(=O)c1csc([N+](=O)[O-])c1	none
O=C(Cn1cnc([N+](=O)[O-])n1)NCc1ccccc1	OX1R antag-1 72.0
O=[N+]([O-])c1cccc(N/N=C/c2ccc(N3CCOCC3)cc2)c1	TAAR1 antagonist 58.4
COC(=O)C1=C(C)N(C)C(=NCc2ccc(C(F)(F)F)cc2)NC1c1cccc(Cl)c1 (centres undefined)	none (no result: OX1R antag-1, CHO parental Ca, OX1R antag-2)
Cn1nc(CC(=O)NCc2ccc(C(F)(F)F)cc2)c2ccccc2c1=O	TAAR1 antagonist 52.4
COC(=O)N1Cc2ccnnc2CC1c1ccccc1-c1ccc(OC)cc1 (centres undefined)	none (no result: OX1R antag-1, CHO parental Ca, OX1R antag-2)
CCCC(C)(C)C(=O)N1CCC1(C)C(=O)Nc1cccc2ccccc12 (centres undefined)	none (no result: OX1R antag-1, CHO parental Ca, OX1R antag-2)
O=[N+]([O-])c1ccc(N2CCc3ccccc3C2)cc1	OX1R antag-1 52
O=C(C[n+]1ccc(/C=C/c2ccccc2)cc1)c1ccc2c(c1)OCCO2	TAAR1 agonist 44
COC(=O)C1=C(C)N(Cc2ccccc2C(F)(F)F)C(=NCc2ccc(C(F)(F)F)cc2)NC1c1ccccc1 (centres undefined)	none (no result: OX1R antag-1, CHO parental Ca, OX1R antag-2)
Cc1cccc(-c2cc(C(=O)NCc3ccccn3)c3ccccc3n2)c1	TAAR1 antagonist 53
N#C/C(=N\Nc1ccc(Cl)cc1)C(N)=S	OX1R antag-1 49.5
CNC(=O)/C(C#N)=c1\s/c(=C/C(=O)OC)c(=O)n1-c1ccccc1	OX1R antag-1 69
C/C=C(/C)C(=O)OC1c2c(ccc3ccc(=O)oc23)OC(C)(C)C1OC(C)=O (centres undefined)	TAAR1 agonist 45.6
O=C1c2ccccc2C(c2nnnn2Cc2ccccc2)N1Cc1ccc2c(c1)OCO2 (centres undefined)	none (no result: OX1R antag-1, CHO parental Ca, OX1R antag-2)
COc1ccc(CN(CCC(c2ccccc2)c2ccco2)C(=O)c2ccco2)cc1 (centres undefined)	none
COCCN1Cc2cc(C(=O)OC)c3c(c2C1=O)c1ccccc1n3S(=O)(=O)c1ccc(OC)cc1	none (no result: OX1R antag-1, CHO parental Ca, OX1R antag-2)
Cc1nc2cc(-c3ccc(F)cc3)[nH]n2c(=O)c1C	CHO parental Ca 42.3
COC(=O)[C@@]12C[C@@H](CC(=O)NCCC(C)C)C(=O)N(Cc3cccc4ccccc34)C1=CCC(C)(C)C2	none (no result: OX1R antag-1, CHO parental Ca, OX1R antag-2)
CSC1=NSC2=NC(=O)/C(=C\c3coc4ccccc4c3=O)C(=N)N12	TAAR1 agonist 383, TAAR1 antagonist 107
Cc1ccc(Cn2c(CCNc3nc(-c4ccc(Cl)c([N+](=O)[O-])c4)cs3)nc3cc(C(=O)NCCCO)ccc32)cc1	TAAR1 antagonist 55.4
O=C(NCc1ccc(OC(F)(F)F)cc1)C1CC2Cn3c(nc4ccccc43)C2N1c1ccccc1 (centres undefined)	none
COc1ccc2nc3ccccc3nc2c1N	OX1R antag-1 55
CC(C)c1cccc(C2=CC(=O)C[C@H](c3ccc(F)cc3)C2)c1	TAAR1 antagonist 52
O=C(CN1C(=O)NC(Cc2ccccc2)C1=O)Nc1ccccc1F (centres undefined)	none
O=C(CSc1nc(-c2ccccc2)nc2ccc(F)cc12)Nc1ccc(C(=O)O)cc1	none
O=[N+]([O-])c1ccc(NCCCc2ccccc2)cc1	TAAR1 antagonist 52.4 (no result: OX1R antag-1, CHO parental Ca, OX1R antag-2)
CCCCCCCCN1C(=O)[C@@H](CC(=O)NCC2CCCCC2)C[C@@]2(C(=O)OC)C1=C[C@H](C(C)(C)C)O[C@@H]2C	none (no result: OX1R antag-1, CHO parental Ca, OX1R antag-2)
CCCC(=O)Nc1cc(C)c(NC(=O)c2ccco2)cn1	none
CCc1ccc([C@@H]2CC=C(C(=O)O)[C@H](c3cccc(Cl)c3)N2S(=O)(=O)c2ccc(C)cc2)cc1	OX1R antag-1 71
COCCC(=O)N1CCC(Oc2ccc(C(=O)N3C[C@H]4CC[C@H]3C4)cc2)CC1	none
COc1ccc(C2NC(C(=O)O)Cc3c2[nH]c2ccccc32)cc1CN1CCN(c2ccc(F)cc2)CC1 (centres undefined)	none
COc1ccc(NC(=O)CN(C)S(=O)(=O)c2ccc(Cl)cc2)cc1Cl	none
O=C(O)c1ccc(S(=O)(=O)/N=C2\C=C(Nc3ccccc3F)C(=O)c3ccccc32)cc1	OX1R antag-1 63
COc1ccc(-n2nnnc2C(c2ccccc2)N2CCN(C/C=C/c3ccccc3)CC2)cc1 (centres undefined)	none (no result: OX1R antag-1, CHO parental Ca, OX1R antag-2)
CCc1ccc(OCCNc2cc(N3CCNC(C)C3)ccc2[N+](=O)[O-])cc1 (centres undefined)	TAAR1 agonist 43
COc1ccc(NC(=O)N(C)C[C@H]2Oc3c(NC(=O)Nc4ccc(C(F)(F)F)cc4)cccc3C(=O)N([C@H](C)CO)C[C@@H]2C)cc1	TAAR1 antagonist 73
Cc1cc(C(=O)N2CCC2(C)C(=O)NS(=O)(=O)c2cccc(OC(F)F)c2)nn1C (centres undefined)	none (no result: OX1R antag-1, CHO parental Ca, OX1R antag-2)
O=C(NNC(=O)C1CCCC1)c1cc([N+](=O)[O-])cc([N+](=O)[O-])c1	OX1R antag-1 38
CCN(CC(=O)Nc1ccc(OC)cc1)C(=O)c1cc(-c2cccs2)nn1-c1ccccc1	TAAR1 antagonist 62
CCn1c(SCc2nc3scc(-c4ccccc4)c3c(=O)[nH]2)nnc1-c1cccs1	OX1R antag-1 56.1
COc1ccccc1C(=O)Nc1ccccc1C(=O)NCc1ccco1	none
CN(C)S(=O)(=O)c1ccc(-c2csc(N/N=C/c3ccc(O)cc3)n2)cc1	TAAR1 antagonist 76.9
OC(CNC1CCCc2ccccc21)COc1c(Cl)cccc1Cl (centres undefined)	TAAR1 agonist 69
C[C@H]1CN([C@@H](C)CO)C(=O)c2cc(Br)cnc2O[C@H]1CN(C)C(=O)C1CCC1	none (no result: OX1R antag-1, CHO parental Ca, OX1R antag-2)
COc1cccc(OC)c1C(=O)Nc1cccc2c1CCCC2	OX1R antag-1 73
O=C(Nc1ccncc1)c1cccc(S(=O)(=O)N2CCc3ccccc32)c1	OX1R antag-1 48.4, CHO parental Ca 58.9, OX1R antag-2 48.2

Assay outcomes: PubChem, The Scripps Research Institute Molecular Screening Center
